Results as given in ChEMBL document CHEMBL1649159, “A redox basis for metronidazole resistance in Helicobacter pylori” (Antimicrob Agents Chemother, 2009).
In brackets after ≈: the same amount, converted by molar mass.

Tests used:
[1] = Drug activation in metronidazole-susceptible Helicobacter pylori HER 126 V1 lysate
[2] = Drug activation in metronidazole-susceptible Helicobacter pylori RIG 117 J0 lysate
[3] = Drug activation in metronidazole-susceptible Helicobacter pylori CAS 015 J0 lysate
[4] = Drug activation in metronidazole-resistant Helicobacter pylori CAS 015 J56 lysate harboring rdxA L132stop and frxA L39stop mutant genes; type: organism-based
[5] = Drug activation in metronidazole-resistant Helicobacter pylori RIG 117 J56 lysate
[6] = Drug activation in metronidazole-resistant Helicobacter pylori 10593a/2 lysate
[7] = Drug activation in metronidazole-susceptible Helicobacter pylori 10593/2 lysate
[8] = Drug activation in metronidazole-resistant Helicobacter pylori HER 126 V4 lysate
Helicobacter pylori [9] = assay: Prodrug activation in compound-resistant Helicobacter pylori CAS 015 J56 lysate harboring rdxA L132stop and frxA L39stop mutant genes assessed as compound reduction under oxygenated microaerobic condition per mg of protein
In short: (§1)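 Lysates of H. pylori strains grown at 37°C, either aerobically (5% CO2 in air) or microaerobically (5% CO2, 5% O2, 90% N2), with Mtr and NADH as substrates for reduction activity. Some lysate samples were argon-treated to displace oxygen. Protein content was measured by bicinchoninic acid microtiter assay.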

Helicobacter pylori [10] = assay: Prodrug activation in Helicobacter pylori RIG 117 J0 lysate assessed as compound reduction under oxygenated microaerobic condition per mg of protein; in short: as §1
Helicobacter pylori [11] = assay: Antimicrobial activity against Helicobacter pylori CAS 015 J0 by Etest; type: functional
In short: (§2)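 Etest MIC determination, repeated in triplicate. Strains were grown at 37°C, either aerobically (5% CO2 in air) or microaerobically (5% CO2, 5% O2, 90% N2). Strains were classed as susceptible or resistant using a resistance threshold of 8 µg ml–1, following clinical practice.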

Helicobacter pylori [12] = assay: Prodrug activation in compound-resistant Helicobacter pylori CAS 015 J56 lysate harboring rdxA L132stop and frxA L39stop mutant genes assessed as compound reduction under oxygenated aerobic condition per mg of protein; in short: as §1
Helicobacter pylori [13] = assay: Prodrug activation in Helicobacter pylori RIG 117 J0 lysate assessed as compound reduction under argonized microaerobic condition per mg of protein
In short: (§3)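 Metronidazole reduction was measured in lysate suspensions with Mtr and NADH as substrates. Cells were grown at 37°C either aerobically (5% CO2 in air) or microaerobically (5% CO2, 5% O2, 90% N2). Lysate samples were either argon-treated to displace oxygen or left untreated. Rates were expressed per mg protein, with protein determined by the bicinchoninic acid method.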

Helicobacter pylori [14] = assay: Prodrug activation in Helicobacter pylori RIG 117 J0 lysate assessed as compound reduction under argonized aerobic condition per mg of protein; settings: in vivo; in short: as §3
Helicobacter pylori [15] = assay: Prodrug activation in Helicobacter pylori HER 126 V1 lysate assessed as compound reduction under argonized microaerobic condition per mg of protein; in short: as §1
Helicobacter pylori [16] = assay: Prodrug activation in Helicobacter pylori HER 126 V1 lysate assessed as compound reduction under oxygenated microaerobic condition per mg of protein; settings: in vivo; in short: as §3
Helicobacter pylori [17] = assay: Antimicrobial activity against Helicobacter pylori HER 126 V1 by Etest; type: functional
In short: (§4)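 Metronidazole susceptibility by Etest, repeated in triplicate, on clinical matched-pair isolates collected after failed metronidazole treatment. Strains were grown at 37°C either microaerobically (5% CO2, 5% O2, 90% N2) or aerobically (5% CO2 in air). Isolates were called resistant above a threshold of 8 µg ml–1.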

Helicobacter pylori [18] = assay: Prodrug activation in Helicobacter pylori 10593/2 lysate assessed as compound reduction under argonized aerobic condition per mg of protein; in short: as §3
Helicobacter pylori [19] = assay: Prodrug activation in compound-resistant Helicobacter pylori 10593a/2 lysate harboring rdxA C177stop mutant gene assessed as compound reduction under oxygenated aerobic condition per mg of protein; in short: as §1
Helicobacter pylori [20] = assay: Prodrug activation in compound-resistant Helicobacter pylori HER 126 V4 lysate assessed as compound reduction under argonized microaerobic condition per mg of protein; in short: as §1
Helicobacter pylori [21] = assay: Prodrug activation in Helicobacter pylori 10593/2 lysate assessed as compound reduction under argonized microaerobic condition per mg of protein; in short: as §3
Helicobacter pylori [22] = assay: Antimicrobial activity against compound-resistant Helicobacter pylori RIG 117 J56 harboring rdxA R16C and frxA A40stop mutant genes by Etest; type: functional; in short: as §4
Helicobacter pylori [23] = assay: Antimicrobial activity against compound-resistant Helicobacter pylori 10593a/2 harboring rdxA C177stop mutant gene by Etest; type: functional; in short: as §4
Helicobacter pylori [24] = assay: Prodrug activation in Helicobacter pylori 10593a/2 lysate harboring rdxA C177stop mutant gene assessed as compound reduction under oxygenated microaerobic condition per mg of protein; in short: as §1
Helicobacter pylori [25] = assay: Prodrug activation in compound-resistant Helicobacter pylori RIG 117 J56 lysate harboring rdxA R16C and frxA A40stop mutant genes assessed as compound reduction under oxygenated microaerobic condition per mg of protein; type: organism-based; settings: in vivo; in short: as §1
Helicobacter pylori [26] = assay: Prodrug activation in Helicobacter pylori CAS 015 J0 lysate assessed as compound reduction under argonized microaerobic condition per mg of protein; in short: as §3
Helicobacter pylori [27] = assay: Antimicrobial activity against Helicobacter pylori 10593/2 by Etest; type: functional; in short: as §4
Helicobacter pylori [28] = assay: Antimicrobial activity against Helicobacter pylori RIG 117 J0 by Etest; type: functional; in short: as §2
Helicobacter pylori [29] = assay: Prodrug activation in compound-resistant Helicobacter pylori HER 126 V4 lysate assessed as compound reduction under oxygenated microaerobic condition per mg of protein; settings: in vivo; in short: as §1
Helicobacter pylori [30] = assay: Prodrug activation in Helicobacter pylori 10593/2 lysate assessed as compound reduction under oxygenated microaerobic condition per mg of protein; in short: as §1
Helicobacter pylori [31] = assay: Prodrug activation in Helicobacter pylori CAS 015 J0 lysate assessed as compound reduction under oxygenated microaerobic condition per mg of protein; in short: as §1
Helicobacter pylori [32] = assay: Prodrug activation in compound-resistant Helicobacter pylori 10593a/2 lysate harboring rdxA C177stop mutant gene assessed as compound reduction under argonized microaerobic condition per mg of protein; in short: as §1
Helicobacter pylori [33] = assay: Prodrug activation in Helicobacter pylori HER 126 V1 lysate assessed as compound reduction under argonized aerobic condition per mg of protein; in short: as §3
Helicobacter pylori [34] = assay: Prodrug activation in Helicobacter pylori CAS 015 J0 lysate assessed as compound reduction under argonized aerobic condition per mg of protein; in short: as §3
Helicobacter pylori [35] = assay: Antimicrobial activity against compound-resistant Helicobacter pylori CAS 015 J56 harboring rdxA L132stop and frxA L39stop mutant genes by Etest; type: functional; in short: as §4
Helicobacter pylori [36] = assay: Antimicrobial activity against compound-resistant Helicobacter pylori HER 126 V4 by Etest; type: functional; in short: as §4
Helicobacter pylori [37] = assay: Prodrug activation in Helicobacter pylori CAS 015 J0 lysate assessed as compound reduction under oxygenated aerobic condition per mg of protein; in short: as §1
Helicobacter pylori [38] = assay: Prodrug activation in Helicobacter pylori HER 126 V1 lysate assessed as compound reduction under oxygenated aerobic condition per mg of protein; settings: in vivo; in short: as §3
Helicobacter pylori [39] = assay: Prodrug activation in Helicobacter pylori RIG 117 J0 lysate assessed as compound reduction under oxygenated aerobic condition per mg of protein; settings: in vivo; in short: as §3
Helicobacter pylori [40] = assay: Prodrug activation in Helicobacter pylori 10593/2 lysate assessed as compound reduction under oxygenated aerobic condition per mg of protein; in short: as §1

Compound: Cc1cc2nc3c(=O)[nH]c(=O)nc-3n(C[C@H](O)[C@H](O)[C@H](O)COP(=O)(O)OP(=O)(O)OC[C@H]3O[C@@H](n4cnc5c(N)ncnc54)[C@H](O)[C@@H]3O)c2cc1C [FLAVIN ADENIN DINUCLEOTIDE]
- Km [1]: 6 µM
- Km [2]: 95 µM
- Km [3]: 2.4 µM
- Km [4]: 24 µM
- Km [5]: 11 µM
- Km [6]: 5 µM
- Km [7]: 2.1 µM
- Km [8]: 17 µM

Compound: NC(=O)N/N=C/c1ccc([N+](=O)[O-])o1 [NITROFURAZONE]
- Km [1]: 13.1 µM
- Km [2]: 8.1 µM
- Km [3]: 8.8 µM
- Km [4]: 3.3 µM
- Km [5]: 8.5 µM
- Km [6]: 6 µM
- Km [7]: 2.8 µM
- Km [8]: 6.8 µM

Compound: Cc1ncc([N+](=O)[O-])n1CCO [METRONIDAZOLE]
- Activity (Helicobacter pylori [9]): 9 nmol/min
- Activity (Helicobacter pylori [10]): 19 nmol/min
- MIC (Helicobacter pylori [11]): 4 µg/mL (≈ 23.4 µM)
- Activity (Helicobacter pylori [12]): 13 nmol/min
- Activity (Helicobacter pylori [13]): 32 nmol/min
- Activity (Helicobacter pylori [14]): 33 nmol/min
- Activity (Helicobacter pylori [15]): 20 nmol/min
- Activity (Helicobacter pylori [16]): 18 nmol/min
- MIC (Helicobacter pylori [17]): 2 µg/mL (≈ 11.7 µM)
- Activity (Helicobacter pylori [18]): 36 nmol/min
- Activity (Helicobacter pylori [19]): 10 nmol/min
- Activity (Helicobacter pylori [20]): 11 nmol/min
- Activity (Helicobacter pylori [21]): 32 nmol/min
- MIC (Helicobacter pylori [22]): 32 µg/mL (≈ 187 µM)
- MIC (Helicobacter pylori [23]): 64 µg/mL (≈ 374 µM)
- Activity (Helicobacter pylori [24]): 9 nmol/min
- Activity (Helicobacter pylori [25]): 13 nmol/min
- Activity (Helicobacter pylori [26]): 29 nmol/min
- MIC (Helicobacter pylori [27]): 2 µg/mL (≈ 11.7 µM)
- MIC (Helicobacter pylori [28]): 4 µg/mL (≈ 23.4 µM)
- Activity (Helicobacter pylori [29]): 10 nmol/min
- Activity (Helicobacter pylori [30]): 14 nmol/min
- Activity (Helicobacter pylori [31]): 15 nmol/min
- Activity (Helicobacter pylori [32]): 13 nmol/min
- Activity (Helicobacter pylori [33]): 25 nmol/min
- Activity (Helicobacter pylori [34]): 31 nmol/min
- MIC (Helicobacter pylori [35]): 32 µg/mL (≈ 187 µM)
- MIC (Helicobacter pylori [36]): 64 µg/mL (≈ 374 µM)
- Activity (Helicobacter pylori [37]): 18 nmol/min
- Activity (Helicobacter pylori [38]): 22 nmol/min
- Activity (Helicobacter pylori [39]): 27 nmol/min
- Activity (Helicobacter pylori [40]): 16 nmol/min
